Only some compounds are listed: those with a hit (about 6.7% of all), similar ones and a draw of the others.
Beta cell apopt: inhibitors of cytokine-induced beta cell apoptosis, primary screen, luminescence; INS-1E cytokine-induced death, ATP luminescence, 48 h; percent of positive-control rescue, neutral wells zero; protection from apoptosis, % (concentration not given with the values); 300,000 tested, 0.8% active; AID 435005, 2010;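 active = Every replicate reaches about 75%, or at least half do and their mean reaches it too, limit read from the data; inconclusive = At least half of replicates reach the limit but their mean does not; inactive = Under half of replicates reach the limit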;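 also: 0% = cytokine-treated negative control wells and 100% = positive control rescue; higher means more ATP so stronger rescue from cytokine killing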
T cruzi inh: inhibitors of intracellular T. cruzi growth, primary screen, luminescence, NIH3T3 host cells; T. cruzi beta-gal in NIH3T3, 90 h; inhibition, % (test concentration not listed); 300,000 tested, 1.4% active; AID 1885, 2009;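 active = mean inhibition across valid replicates above about 55%, limit read from the data; inconclusive = mean below that limit but half or more replicates reach it; inactive = mean below it, under half of replicates reach it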;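 also: signal also drops with host cell toxicity which is not excluded here; 0% = plate median of DMSO wells and 100% = zero luminescence signal; higher percent means less beta-gal luminescence so fewer parasites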
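System – NIH/3T3 host cells with β-galactosidase reporter T. cruzi · Doses – single 50 nL compound addition per well in DMSO · Reagent – 5000 T. cruzi trypomastigotes/well · Medium – Low-serum DMEM with 2% FBS · Timing – ≥90 h infection period, 3 h prior cell attachment · Evaluation – parasite load inhibition, % · Technique – GalScreen luminescence, 60 min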
CHOP inhibitor: inhibitors of CHOP promoter induction, primary screen, cell-based, unfolded protein response, luciferase reporter | 220,000 tested, 3.8% active | inhibition, % at 10 µM | CHO-K1 CHOP-promoter luciferase, tunicamycin-induced, 15-18 h | AID 2732, 2010;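 active = compounds that reduced the stress-induced luciferase reporter signal by more than about 70% of percent inhibition, limit read from the data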;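 also: 0% = tunicamycin plus vehicle and 100% = wells without tunicamycin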
GRIN3A LBD mod: binders of NR3A ligand-binding domain, primary screen, biophysical, differential scanning fluorimetry, uHTS; AID 1259313, 2017; NR3A LBD differential scanning fluorimetry, Tm shift; 0% = protein alone, 100% = glycine-bound protein; Tm shift relative to glycine control, % at 25 µM; Glutamate receptor ionotropic, NMDA 3A (GRIN3A) ligand-binding domain; 340,000 tested, 2.5% active;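 active = melting temperature shift of at least 10% of the positive control shift, at one fixed dose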
PREPL inh: PREPL enzyme inhibitors, primary screen, biochemical, fluorescence polarization. recombinant PREPL, fluorescence polarization activity-based probe. inhibition, % at 5.96 µM. 320,000 tested, 0.68% active. AID 2751, 2010; in the data active = inhibition above about 43%;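 also: 0% = enzyme with DMSO and 100% = wells lacking enzyme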
Target sequence (Q4J6C6 whole entry, looked up): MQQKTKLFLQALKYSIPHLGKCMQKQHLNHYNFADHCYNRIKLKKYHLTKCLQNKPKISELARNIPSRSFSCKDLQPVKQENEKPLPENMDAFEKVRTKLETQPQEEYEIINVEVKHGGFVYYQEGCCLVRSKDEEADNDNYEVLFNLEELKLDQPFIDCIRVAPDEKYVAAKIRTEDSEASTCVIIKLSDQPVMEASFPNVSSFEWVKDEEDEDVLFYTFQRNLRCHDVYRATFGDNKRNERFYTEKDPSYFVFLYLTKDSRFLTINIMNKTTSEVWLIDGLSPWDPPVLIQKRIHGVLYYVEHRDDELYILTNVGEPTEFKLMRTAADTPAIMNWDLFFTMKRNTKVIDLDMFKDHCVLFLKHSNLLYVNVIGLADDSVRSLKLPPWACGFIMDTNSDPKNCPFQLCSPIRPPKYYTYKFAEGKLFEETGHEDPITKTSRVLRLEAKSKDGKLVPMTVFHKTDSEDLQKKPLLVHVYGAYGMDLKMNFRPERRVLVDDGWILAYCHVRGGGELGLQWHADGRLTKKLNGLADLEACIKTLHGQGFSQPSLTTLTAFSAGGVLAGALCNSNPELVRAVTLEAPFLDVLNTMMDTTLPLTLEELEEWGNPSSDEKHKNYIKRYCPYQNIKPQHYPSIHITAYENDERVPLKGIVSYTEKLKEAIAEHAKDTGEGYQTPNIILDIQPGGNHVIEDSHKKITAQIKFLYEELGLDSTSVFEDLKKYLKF
CSC inhib: cancer stem cell viability inhibitors, primary screen, luminescence; cancer stem cell-like cells viability; inhibition, % at 7.5 µM; 300,000 tested, 1.1% active; in the data active = inhibition above about 75%; inconclusive = no clear call, values can overlap the other calls; tested in HMLE shEcad cells
Starred values were filed as active, the others as inactive; ? = inconclusive; . = no result given.

SMILES	Beta cell apopt	T cruzi inh	CHOP inhibitor	GRIN3A LBD mod	PREPL inh	CSC inhib
CCCCOP(=O)(OCCCC)C(Nc1ccccc1)c1ccc2c(c1)OCO2 (centres undefined)	-2.5	10.0	91.1*	14.3*	0.7	9.5
O=S(=O)(c1ccccc1)N(c1ccccc1)S(=O)(=O)c1ccccc1	.	.	.	11.2*	.	.
CC(=O)OC(C)[C@H]1CC[C@H]2[C@@H]3CC[C@H]4C[C@@H](OC(C)=O)CC[C@]4(C)C3=CC[C@]12C (some centres undefined)	6.2	-19.4	.	1.9	2.9	26.9
O=C(Nc1ccccc1C(=O)Nc1nnc(C(F)(F)F)s1)c1ccccc1Cl	111.9*	-34.2	73.6*	18.2*	5.3	95.1*
Cc1cccc(NC(=O)c2ccccc2C(=O)Nc2cccc(C)c2)c1	-1.0	-16.2	.	2.4	1.6	-6.6
CC(C)CCN1CCN(CC(c2ccccc2)c2ccccc2)CC1CCO (centres undefined)	3.5	6.1	31.3	-0.2	3.6	56.9
CC(C)CCCCCCNC(=S)Nc1ccc(S(=O)(=O)N2CCOCC2)cc1	97.7*	5.4	76.5*	26.5*	-1.0	90.7*
Cc1cc(C)c2nc(NNC(=O)c3cc(=O)c4ccccc4o3)sc2c1	4.4	-11.7	14.1	1.8	1.8	79.3*
O=C(COC(=O)c1ccccc1C(=O)c1ccc(Cl)c([N+](=O)[O-])c1)NC1CCCCCC1	3.6	?	93.1*	-11.2	2.1	-6.3
O=C(Nc1cccc(NC(=O)c2ccco2)c1)c1cccc(Br)c1	11.3	9.8	.	14.8*	-7.3	8.6
O=[N+]([O-])c1ccc2[nH]c(O)c(N=Nc3ccc(F)cc3)c2c1	2.9	8.0	.	0.0	15.6	1.1
CCC(=O)Nc1ccc(/C(C)=N\NC(=O)c2ccc(C)s2)cc1	-2.3	-7.6	6.2	21.8*	-2.8	.
O=C(N/N=C/c1cccc(O)c1)c1cc(-c2ccc3c(c2)OCO3)n[nH]1	21.6	-5.0	4.2	31.6*	1.1	75.8*
CCOC(=O)c1ccc(NC(=O)c2nc[nH]c2C(=O)N2CCN(c3ccccc3)CC2)cc1	-0.1	-4.0	73.0*	-4.4	9.6	.
O=c1[nH][nH]c(=O)c2nc(Nc3ccccc3)ncc12	.	.	.	0.2	.	.
O=C1NC(Cc2ccccc2)c2nc3ccc(Cl)cc3c(=O)n2-c2ccccc21 (centres undefined)	2.4	.	.	.	15.8	.
Cc1ccc(NC(=O)Cn2c3ccc(F)cc3c3nc4n(c(=O)c32)CCS4)cc1F	-3.9	6.1	16.4	12.1*	21.9	10.6
CCOc1ccccc1/C=N/NC(=O)c1nnn(-c2nonc2N)c1CN1CCCCCC1	-0.1	1.7	.	0.0	1.9	-1.0
OCC1OC(n2cnc3c(=S)nc[nH]c32)CC1O (centres undefined)	.	.	.	0.5	.	.
Cc1cc(C)cc(NS(=O)(=O)c2ccc(NC(=S)NC(=O)c3ccc(Br)o3)cc2)c1	7.2	.	58.7	18.4*	0.6	22.4
Cc1cc(=O)n(C(C)Cc2ccccc2)n1C(C)Cc1ccccc1 (centres undefined)	.	.	.	1.4	.	.
COC(=O)Cc1ccc(NC(=S)N2CCN(c3ccc(F)cc3)CC2)cc1	4.5	-28.4	71.9*	-7.9	7.3	1.9
O=C(NCCCCCCNC(=O)OCc1ccccc1)OCc1ccccc1	.	.	.	0.7	.	.
COc1ccc(CC(=O)N(C)Cc2ccc(Cl)cc2)cc1S(=O)(=O)N1CCOCC1	-5.1	12.2	.	-1.0	-12.1	-1.6
O=C(O)CCc1ccc(S(=O)(=O)Nc2cc(C(F)(F)F)ccc2N2CCCC2)cc1	.	.	.	0.3	.	.
SMILES	Beta cell apopt	T cruzi inh	CHOP inhibitor	GRIN3A LBD mod	PREPL inh	CSC inhib
COc1ccccc1N(C)S(=O)(=O)c1ccc(C(=O)OCC(=O)c2c[nH]c3ccccc23)cc1	-7.3	-1.4	41.3	23.3*	-30.3	5.4
CCCc1c(C(=O)N/N=C/c2cccc(OCc3ccc(F)cc3)c2)nnn1-c1nonc1N	0.1	4.2	.	35.0*	11.4	9.1
CSc1nc(N)nc(SCC(=O)Nc2ccc(Cl)cc2)c1C#N	0.0	14.0	9.8	28.6*	-0.4	38.6
O=C(CC(=O)c1ccccc1)Nc1cc(C(F)(F)F)ccc1Cl	-0.1	-1.6	8.2	-9.5	2.6	7.4
CC(=O)Nc1ccc(O)c(-c2nc3ccccc3s2)c1	2.6	-16.5	-70.8	4.7	2.1	-3.4
O=C(Nc1sc2c(c1C(=O)NC1CC1)CCCCCC2)c1ccco1	-6.5	-0.8	95.8*	-0.5	9.9	.
CC1CCN(c2cc(N3CCOCC3)c([N+](=O)[O-])cc2F)CC1	-10.4	1.1	0.7	3.1	-2.0	53.6
S=c1nc[nH]c2c1ncn2C1CCCO1 (centres undefined)	-0.3	28.6	-0.1	.	17.2	122.3*
C=CCN(CC=C)CCCOc1ccc(Br)cc1Cl	4.4	25.4	0.1	0.4	6.4	.
CC(C)(C)c1cc(C(=O)Nc2cccc3ccccc23)ccn1	0.6	-14.8	14.4	683.0*	0.3	-15.7
O=C(CNc1cccc2ccccc12)N/N=C/c1ccc([N+](=O)[O-])o1	117.6*	82.5*	14.8	-8.1	37.6	13.4
Nc1cc2c3c(cccc3c1)C(=O)N(CCN1CCCC1)C2=O	75.1*	78.2*	28.4	-0.4	29.1	35.7
COc1ccc(-c2cc([C@H]3[C@H]4C=CC[C@@H](C)[C@@H]4C(=O)N3Cc3ccccc3)ccc2F)cc1OC	6.6	16.3	50.9	0.1	7.0	-1.2
CCN(CC)S(=O)(=O)c1ccc(-c2nnc(SCC(=O)Nc3ccc4c(c3)OCO4)o2)cc1	3.3	-1.0	42.0	4.2	25.6	24.0
Cc1cccc(C(=O)NC(=S)NNC(=O)c2ccccc2Cl)c1	7.4	12.8	85.7*	-2.5	0.4	12.1
O=C(COC(=O)c1ccc([N+](=O)[O-])cc1Cl)Nc1cccnc1Cl	-2.1	-4.3	.	0.7	-4.8	-11.3
CN(C)c1ccc(-c2sc(Nc3ccccc3)n[n+]2-c2ccc(F)cc2)cc1	3.4	18.5	.	-3.4	10.3	1.8
CC(=O)c1ccccc1OCCCCN1CCCCC1	-3.7	17.4	.	2.5	13.8	-3.6
CSc1sc(C(=O)N(C)C)c2c1S(=O)(=O)N(C)c1ccccc1-2	-4.4	-3.1	-2.9	-1.7	10.2	21.1
CCCCc1ccc(N/C(N)=N/c2nc(C)cc(C)n2)cc1	123.8*	74.8*	54.1	-3.7	0.9	43.7

High-throughput results deposited in PubChem by several laboratories.
